Assay results of several laboratories.
Lines come from different studies, so protocols differ. pEC50, pKd, pKi: −log10 of the molar value.
CYP2A6: Cytochrome P450 2A6 (CYP2A6, Homo sapiens, UniProt P11509)
Slc6a4: Sodium-dependent serotonin transporter (Slc6a4, Rattus norvegicus, UniProt P31652)
OPRM1: Mu-type opioid receptor (OPRM1, Homo sapiens, UniProt P35372)

Structure (SMILES)	target	test	system	setting	endpoint	result
Cc1cc2c(NC(=O)c3cccc(C(=O)O)c3)cccc2nn1	Bromodomain-containing protein 4, BD1 (BRD4, Homo sapiens, UniProt O60885)	binding, competition with immobilised ligand			pKd	4.39
O=c1cc(-c2ccccc2)oc2c1ccc1ccccc12	CYP2A6	enzyme activity, inhibitor		6 min, pH 7.6	pKi	< 4.60
CN(C)c1ccc(C(CNC(=O)c2ccc(Br)cc2)N(C)C)cc1 (centres unmarked)	Slc6a4	ligand displacement, radioligand			pKi	6.52
O=C1c2ccccc2CCN1CCCCN1CCN(c2cccc(Cl)c2Cl)CC1	5-hydroxytryptamine receptor 1D (HTR1D, Homo sapiens, UniProt P28221)	ligand displacement, radioligand			pKi	< 5.00
O=C(NCC1CC1)c1cc(N2CC[C@H](O)C2)nc(N2CCC[C@@H](c3ccccc3)C2)n1	N-acyl-phosphatidylethanolamine-hydrolyzing phospholipase D (Napepld, Mus musculus, UniProt Q8BH82)	enzyme activity, inhibitor, fluorescence			pKi	6.74
C#Cc1cccc2oc(-c3ccccc3)cc(=O)c12	CYP2A6	enzyme activity, inhibitor		6 min, pH 7.6	pKi	< 4.60
CC1=CC(=O)CC(C)(C)[C@@]1(O)/C=C/C(C)=C\C(=O)O	PYL1 (Arabidopsis thaliana, UniProt Q8VZS8)	binding, MST			pKd	4.20
C#Cc1ccc(-c2cc(=O)c3ccccc3o2)cc1	CYP2A6	enzyme activity, inhibitor		6 min, pH 7.6	pKi	< 4.60
c1ccc(-n2nnnc2N2CCNCC2)cc1	Slc6a4	ligand displacement, radioligand			pKi	< 4.70
OC[C@@]12C[C@@H]1[C@@H](n1cnc3c(NC(C4CCCC4)C4CCCC4)nc(Cl)nc31)[C@H](O)[C@@H]2O	OPRM1	cell-free assay, radioligand			pKi	5.46
CCCCN1CCC(COC(=O)c2ccc(N)c(OCF)c2)CC1	OPRM1	cell-free assay, radioligand			pKi	< 5.00
CCCN1CCN(c2ccc(-c3cncc(Cl)c3N3CCC4(CCNC4=O)CC3)cc2)CC1	Glycogen synthase kinase-3 alpha (GSK3A, Homo sapiens, UniProt P49840)	cell-free assay		lysate	pKd	5.76
C#Cc1cccc(-c2cc(=O)c3ccccc3o2)c1	CYP2A6	enzyme activity, inhibitor		6 min, pH 7.6	pKi	< 4.60
Cc1c(C(=O)NN2CCOCC2)nn(-c2ccc(Cl)cc2Cl)c1-c1ccc(I)cc1	OPRM1	ligand displacement, radioligand		cell membranes	pKi	5.67
COc1cc2c(cc1OC)C(=O)N(CCCCN1C(=O)/C(=N\NC(=S)N(C)C)c3ccccc31)CC2	ATP-dependent translocase ABCB1 (ABCB1, Homo sapiens, UniProt P08183)	transporter efflux, inhibitor, fluorescence	MDCK-MDR1		pEC50	4.96
COc1cc(C2Oc3c(OC)cccc3C3CC(c4cc(C)ccc4O)=NN32)ccc1O (centres unmarked)	Prostaglandin E synthase 3 (Homo sapiens, UniProt Q15185)	binding, MST			pKd	5.93
Cc1cc2nc3c(=O)[nH]c(=O)nc-3n(C[C@H](O)[C@H](O)[C@H](O)COP(=O)(O)OP(=O)(O)OC[C@H]3O[C@@H](n4cnc5c(N)ncnc54)[C@H](O)[C@@H]3O)c2cc1C	Far upstream element-binding protein 2 (KHSRP, Homo sapiens, UniProt Q92945)	binding		lysate	pKd	7.59
